1 molecule from ChEMBL document CHEMBL1821554, “Synthesis and anticancer activity of chalcone-pyrrolobenzodiazepine conjugates linked via 1,2,3-triazole ring side-armed with alkane spacers” (2011) can be followed below.

The source made the active and inactive calls. The rule behind the calls is not given here.

Sequence of G1/S-specific cyclin-D1 (Homo sapiens) (P24385 whole entry): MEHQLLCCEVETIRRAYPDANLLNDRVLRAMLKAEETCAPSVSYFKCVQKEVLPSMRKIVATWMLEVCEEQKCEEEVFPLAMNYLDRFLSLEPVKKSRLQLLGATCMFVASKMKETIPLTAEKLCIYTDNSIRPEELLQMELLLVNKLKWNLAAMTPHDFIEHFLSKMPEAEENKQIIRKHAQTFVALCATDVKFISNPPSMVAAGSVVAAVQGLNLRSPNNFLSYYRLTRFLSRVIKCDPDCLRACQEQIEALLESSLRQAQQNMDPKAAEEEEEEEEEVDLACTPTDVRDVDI

In one experiment the test system is MCF7. Kind of experiment: Cell cycle arrest in human MCF7 cells assessed as accumulation at S phase at 10 uM after 24 hrs using propidium iodide staining based flow cytometric analysis (reference value: 12.92 +/- 1 %). The class given is functional. Background: Flow cytometry measures light scatter and fluorescence of single cells or particles in a stream.
Consider `COc1cc(/C=C/C(=O)c2ccc(O)cc2)ccc1OCCCn1cc(COc2cc3c(cc2OC)C(=O)N2CCC[C@H]2C=N3)nn1`, for which the Activity is given as 6.48%.

A further experiment concerns MCF7. The experiment is described as follows: Cytotoxicity against human MCF7 cells assessed as reduction in cell viability at 4 uM after 24 hrs by MTT assay. Format: functional, cell-based. The gist of the method: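 MCF-7 cells were seeded at 10,000 per well and left overnight, then treated with 4 µM compound for 24 h. MTT was added for 2 h at 37 °C, formazan was solubilized in extraction buffer, and OD was read at 570 nm. Untreated cells served as control. Three independent experiments, SD.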
Background: Tetrazolium assays rely on reduction of a dye to a coloured formazan, in cell work by metabolically active cells.
In the case of `COc1cc(/C=C/C(=O)c2ccc(O)cc2)ccc1OCCCn1cc(COc2cc3c(cc2OC)C(=O)N2CCC[C@H]2C=N3)nn1`, the outcome was Active.

The test system of a further experiment is A2780. The experiment is described as follows: Anticancer activity against human A2780 cells by SRB method. Format: functional. In outline:
(§1)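 Growth inhibition over a panel of human cancer lines (lung, ovarian, oral, colon, prostate, cervix, breast). Value is the 50% growth-inhibition concentration, reported as the mean ± standard error of the mean of three determinations.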
(In general: The SRB assay estimates cell density from bound dye.)
For orientation: GI50 means the concentration at which growth is held to half of that of the control. A low value points to more potent growth inhibition. Turning to `COc1cc(/C=C/C(=O)c2ccc(O)cc2)ccc1OCCCn1cc(COc2cc3c(cc2OC)C(=O)N2CCC[C@H]2C=N3)nn1`, the GI50 was 0.12 µM.

The subject of a further experiment is MCF7. The experiment is described as follows: Cell cycle arrest in human MCF7 cells assessed as accumulation at G2/M phase at 10 uM after 24 hrs using propidium iodide staining based flow cytometric analysis (reference value: 38.15 +/- 1.068 %). Format: functional.
For the molecule `COc1cc(/C=C/C(=O)c2ccc(O)cc2)ccc1OCCCn1cc(COc2cc3c(cc2OC)C(=O)N2CCC[C@H]2C=N3)nn1`, the Activity is given as 7.33%.

Tested on in the next experiment: not listed separately
The experiment is described as follows: Anticancer activity against human Gurav cells by SRB method. Format: functional. The gist of the method:
as §1
As to `COc1cc(/C=C/C(=O)c2ccc(O)cc2)ccc1OCCCn1cc(COc2cc3c(cc2OC)C(=O)N2CCC[C@H]2C=N3)nn1`, the GI50 is 0.13 µM.

Tested on in the next experiment: not listed separately
The experiment is described as follows: Down regulation of NF-kappaB activity expressed in human MCF7 cells transfected with NF-kB SEAP plasmid at 4 uM after 24 hrs by chemiluminescence-based luminometric analysis. The class given is cell-based. In outline:
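MCF-7 cells were transiently transfected with the NF-kB SEAP plasmid using lipofectamine 2000. After 24 h, cells were treated with 4 µM compound for 24 h. Lysates were assayed with a chemiluminescent reagent and read by luminometry and by 30 min X-ray film exposure. Transfected untreated cells served as control.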
Take `COc1cc(/C=C/C(=O)c2ccc(O)cc2)ccc1OCCCn1cc(COc2cc3c(cc2OC)C(=O)N2CCC[C@H]2C=N3)nn1`: the result was Active.

In a further experiment the test system is MCF7. The experiment is described as follows: Induction of cell cycle arrest at G1 phase in human MCF7 cells at 4 uM after 24 hrs using propidium iodide staining based flow cytometric analysis. Format: functional. The gist of the method: (§2)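 MCF-7 cells were seeded at 5 × 10^5 per 60 mm dish and grown for 24 h, then exposed to 4 µM compound for 24 h. Cells were trypsinized, fixed in ice-cold 70% ethanol at 4 °C for 30 min and treated with 1 mg/ml RNase at 37 °C for 30 min. They were stained with propidium iodide/citrate/Triton X-100, and DNA content was read on 20,000 events by flow cytometry. Three independent repeats.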
Turning to `COc1cc(/C=C/C(=O)c2ccc(O)cc2)ccc1OCCCn1cc(COc2cc3c(cc2OC)C(=O)N2CCC[C@H]2C=N3)nn1`, the outcome was Active.

The test system of the next experiment is MCF7. The experiment is described as follows: Cell cycle arrest in human MCF7 cells assessed as accumulation at G0 phase at 10 uM after 24 hrs using propidium iodide staining based flow cytometric analysis (reference value: 1.27 +/- 0.08 %). The class given is functional.
`COc1cc(/C=C/C(=O)c2ccc(O)cc2)ccc1OCCCn1cc(COc2cc3c(cc2OC)C(=O)N2CCC[C@H]2C=N3)nn1`: the Activity was 13.67%.

Tested on in another experiment: not listed separately
Kind of experiment: Anticancer activity against human DWD cells by SRB method. Format: functional. In outline:
as §1
The molecule `COc1cc(/C=C/C(=O)c2ccc(O)cc2)ccc1OCCCn1cc(COc2cc3c(cc2OC)C(=O)N2CCC[C@H]2C=N3)nn1` displayed a GI50 of 0.12 µM.

A further experiment relates to KB. Kind of experiment: Anticancer activity against human KB cells by SRB method. The class given is functional. In outline:
as §1
For the molecule `COc1cc(/C=C/C(=O)c2ccc(O)cc2)ccc1OCCCn1cc(COc2cc3c(cc2OC)C(=O)N2CCC[C@H]2C=N3)nn1`, the GI50 came to 2.03 µM.

A further experiment deals with A549. Kind of experiment: Anticancer activity against human A549 cells by SRB method. The class given is functional. In outline:
as §1
Molecule `COc1cc(/C=C/C(=O)c2ccc(O)cc2)ccc1OCCCn1cc(COc2cc3c(cc2OC)C(=O)N2CCC[C@H]2C=N3)nn1` had a GI50 of 0.15 µM.

Another experiment relates to PC-3. Kind of experiment: Anticancer activity against human PC3 cells by SRB method. The class given is functional. The gist of the method: as §1
As for `COc1cc(/C=C/C(=O)c2ccc(O)cc2)ccc1OCCCn1cc(COc2cc3c(cc2OC)C(=O)N2CCC[C@H]2C=N3)nn1`, halving of growth (GI50) required 0.16 µM. This lies in the sub-micromolar range.

A further experiment deals with MCF7. The experiment is described as follows: Anticancer activity against human MCF7 cells by SRB method. The class given is functional. The gist of the method:
as §1
Molecule `COc1cc(/C=C/C(=O)c2ccc(O)cc2)ccc1OCCCn1cc(COc2cc3c(cc2OC)C(=O)N2CCC[C@H]2C=N3)nn1` registered a GI50 of 0.16 µM.

The next experiment has as its system MCF7. Kind of experiment: Cell cycle arrest in human MCF7 cells assessed as accumulation at G1 phase at 10 uM after 24 hrs using propidium iodide staining based flow cytometric analysis (reference value: 47.64 +/- 1.49 %). The class given is functional.
`COc1cc(/C=C/C(=O)c2ccc(O)cc2)ccc1OCCCn1cc(COc2cc3c(cc2OC)C(=O)N2CCC[C@H]2C=N3)nn1`: the Activity is 72.51%.

For another experiment, the system named is HOP-62. Kind of experiment: Anticancer activity against human HOP62 cells by SRB method. The class given is functional. The gist of the method: as §1
For `COc1cc(/C=C/C(=O)c2ccc(O)cc2)ccc1OCCCn1cc(COc2cc3c(cc2OC)C(=O)N2CCC[C@H]2C=N3)nn1`, the GI50 is 0.17 µM.

A further experiment relates to SiHa. The experiment is described as follows: Anticancer activity against human SiHa cells by SRB method. Format: functional. In outline: as §1
`COc1cc(/C=C/C(=O)c2ccc(O)cc2)ccc1OCCCn1cc(COc2cc3c(cc2OC)C(=O)N2CCC[C@H]2C=N3)nn1` registered a GI50 of 0.18 µM.

In a further experiment the test system is MCF7. The experiment is described as follows: Induction of apoptosis in human MCF7 cells assessed as down regulation of Bcl-xL expression at 4 uM after 24 hrs by Western blot.
Turning to `COc1cc(/C=C/C(=O)c2ccc(O)cc2)ccc1OCCCn1cc(COc2cc3c(cc2OC)C(=O)N2CCC[C@H]2C=N3)nn1`, the outcome was Active.

A further experiment deals with MCF7. The experiment is described as follows: Downregulation of cyclin D1 protein expression in human MCF7 cells at 4 uM after 24 hrs by Western blot analysis. The class given is functional, cell-based. The gist of the method: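 MCF-7 cells at 80% confluency were treated with 4 µM compound for 24 h. Cells were lysed in RIPA buffer with protease inhibitors and protein was quantified by Bradford. 50 µg per lane was run on 12% SDS-PAGE and transferred to PVDF. Blots were probed overnight at 4 °C with rabbit polyclonal anti-cyclin D1, with β-actin as loading control, and detected by chemiluminescence.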
Take `COc1cc(/C=C/C(=O)c2ccc(O)cc2)ccc1OCCCn1cc(COc2cc3c(cc2OC)C(=O)N2CCC[C@H]2C=N3)nn1`: the result was Active.

The next experiment deals with MCF7. The experiment is described as follows: Cytotoxicity against human MCF7 cells assessed as reduction in cell viability at 2 uM after 24 hrs by MTT assay. The class given is functional, cell-based.
For the molecule `COc1cc(/C=C/C(=O)c2ccc(O)cc2)ccc1OCCCn1cc(COc2cc3c(cc2OC)C(=O)N2CCC[C@H]2C=N3)nn1`, the result was inactive.

For a further experiment, the system named is ZR-75-1. The experiment is described as follows: Anticancer activity against human ZR-75-1 cells by SRB method. Format: functional. In outline: as §1
In the case of `COc1cc(/C=C/C(=O)c2ccc(O)cc2)ccc1OCCCn1cc(COc2cc3c(cc2OC)C(=O)N2CCC[C@H]2C=N3)nn1`, growth was halved (GI50) at 0.17 µM.

Another experiment addresses G1/S-specific cyclin-D1 (Homo sapiens) (UniProt P24385). Kind of experiment: Down regulation of Cyclin D1 promoter activity expressed in human MCF7 cells co-transfected with luciferase gene at 4 uM after 24 hrs by luciferase reporter gene assay. The class given is cell-based. In outline:
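MCF-7 cells were transfected for 24 h with the cyclin D1 promoter (−1745) luciferase construct, which contains an NF-kB site. Cells were then treated with 4 µM compound (final) for a further 24 h, and lysate luciferase was measured by luminometer. Untransfected cells served as negative control and transfected untreated cells as control.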
Take `COc1cc(/C=C/C(=O)c2ccc(O)cc2)ccc1OCCCn1cc(COc2cc3c(cc2OC)C(=O)N2CCC[C@H]2C=N3)nn1`: the outcome was Active.

For another experiment, the system named is MCF7. The experiment is described as follows: Induction of apoptosis in human MCF7 cells assessed as down regulation of Bcl2 expression at 4 uM after 24 hrs by ELISA. Format: functional, cell-based. The gist of the method: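 MCF-7 cells were treated with 4 µM compound for 24 h. Lysates were added to Bcl2 antibody-coated wells, followed by biotinylated anti-human Bcl2 monoclonal antibody, and bound Bcl2 was detected with streptavidin-HRP (sandwich ELISA).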
Take `COc1cc(/C=C/C(=O)c2ccc(O)cc2)ccc1OCCCn1cc(COc2cc3c(cc2OC)C(=O)N2CCC[C@H]2C=N3)nn1`: the result was Active.

The next experiment concerns MCF7. Kind of experiment: Cell cycle arrest in human MCF7 cells assessed as accumulation at G0/G1 phase at 4 uM after 24 hrs using propidium iodide staining based flow cytometric analysis. The class given is functional. In outline:
as §2
On to `COc1cc(/C=C/C(=O)c2ccc(O)cc2)ccc1OCCCn1cc(COc2cc3c(cc2OC)C(=O)N2CCC[C@H]2C=N3)nn1`, for which the Activity came to 87.7%.
